{"source": "ChEMBL document CHEMBL4138271", "about": "“Crystal Structures and Human Leukemia Cell Apoptosis Inducible Activities of Parthenolide Analogues Isolated from Piptocoma rufescens” (J Nat Prod, 2018)", "key": {"[1]": {"tested_on": "MOLM-13", "assay": "Cytotoxicity against human MOLM13 cells after 72 hrs by MTS assay", "type": "functional, cell-based", "conditions": "MOLM-13, 72 h"}, "[2]": {"tested_on": "EOL1", "assay": "Cytotoxicity against human EOL-1 cells after 72 hrs by MTS assay", "type": "functional, cell-based", "conditions": "EOL1, 72 h"}, "[3]": {"tested_on": "HT-29", "assay": "Cytotoxicity against human HT-29 cells after 72 hrs by MTS assay", "type": "functional, cell-based", "conditions": "HT-29, 72 h"}, "[4]": {"tested_on": "MOLM-13", "assay": "Synergistic antileukemic activity against human MOLM13 cells assessed as concentration required for <= 75% cell survival after 72 hrs in presence of midostaurin by CellTiter 96 AQueous One solution cell proliferation assay", "type": "functional"}, "[5]": {"tested_on": "EOL1", "assay": "Synergistic antileukemic activity against human EOL-1 cells assessed as concentration required for <= 75% cell survival after 72 hrs in presence of midostaurin by CellTiter 96 AQueous One solution cell proliferation assay", "type": "functional"}, "[6]": {"tested_on": "MOLM-13", "assay": "Induction of apoptosis in human MOLM13 cells assessed as live cells at 3 uM after 24 hrs by Annexin-V FITC/7-AAD staining based flow cytometric method (reference value: 86.8%)", "type": "functional"}, "[7]": {"tested_on": "MOLM-13", "assay": "Induction of apoptosis in human MOLM13 cells assessed as early apoptotic cells at 3 uM after 24 hrs by Annexin-V FITC/7-AAD staining based flow cytometric method (reference value: 11.8%)", "type": "functional"}, "[8]": {"tested_on": "MOLM-13", "assay": "Induction of apoptosis in human MOLM13 cells assessed as late apoptotic cells at 3 uM after 24 hrs by Annexin-V FITC/7-AAD staining based flow cytometric method (reference value: 1.43%)", "type": "functional"}, "[9]": {"tested_on": "MOLM-13", "assay": "Induction of apoptosis in human MOLM13 cells assessed as necrotic cells at 3 uM after 24 hrs by Annexin-V FITC/7-AAD staining based flow cytometric method (reference value: 0%)", "type": "functional"}, "[10]": {"tested_on": "MOLM-13", "assay": "Induction of apoptosis in human MOLM13 cells assessed as live cells at 6 uM after 24 hrs by Annexin-V FITC/7-AAD staining based flow cytometric method (reference value: 86.8%)", "type": "functional"}, "[11]": {"tested_on": "MOLM-13", "assay": "Induction of apoptosis in human MOLM13 cells assessed as early apoptotic cells at 6 uM after 24 hrs by Annexin-V FITC/7-AAD staining based flow cytometric method (reference value: 11.8%)", "type": "functional"}, "[12]": {"tested_on": "MOLM-13", "assay": "Induction of apoptosis in human MOLM13 cells assessed as late apoptotic cells at 6 uM after 24 hrs by Annexin-V FITC/7-AAD staining based flow cytometric method (reference value: 1.43%)", "type": "functional"}, "[13]": {"tested_on": "MOLM-13", "assay": "Induction of apoptosis in human MOLM13 cells assessed as necrotic cells at 6 uM after 24 hrs by Annexin-V FITC/7-AAD staining based flow cytometric method (reference value: 0%)", "type": "functional"}, "[14]": {"tested_on": "MOLM-13", "assay": "Induction of apoptosis in human MOLM13 cells assessed as live cells at 12 uM after 24 hrs by Annexin-V FITC/7-AAD staining based flow cytometric method (reference value: 86.8%)", "type": "functional"}, "[15]": {"tested_on": "MOLM-13", "assay": "Induction of apoptosis in human MOLM13 cells assessed as early apoptotic cells at 12 uM after 24 hrs by Annexin-V FITC/7-AAD staining based flow cytometric method (reference value: 11.8%)", "type": "functional"}, "[16]": {"tested_on": "MOLM-13", "assay": "Induction of apoptosis in human MOLM13 cells assessed as late apoptotic cells at 12 uM after 24 hrs by Annexin-V FITC/7-AAD staining based flow cytometric method (reference value: 1.43%)", "type": "functional"}, "[17]": {"tested_on": "MOLM-13", "assay": "Induction of apoptosis in human MOLM13 cells assessed as necrotic cells at 12 uM after 24 hrs by Annexin-V FITC/7-AAD staining based flow cytometric method (reference value: 0%)", "type": "functional"}, "[18]": {"tested_on": "EOL1", "assay": "Induction of apoptosis in human EOL-1 cells assessed as live cells at 3 uM after 24 hrs by Annexin-V FITC/7-AAD staining based flow cytometric method (reference value: 97.5%)", "type": "functional"}, "[19]": {"tested_on": "EOL1", "assay": "Induction of apoptosis in human EOL-1 cells assessed as early apoptotic cells at 3 uM after 24 hrs by Annexin-V FITC/7-AAD staining based flow cytometric method (reference value: 1.94%)", "type": "functional"}, "[20]": {"tested_on": "EOL1", "assay": "Induction of apoptosis in human EOL-1 cells assessed as late apoptotic cells at 3 uM after 24 hrs by Annexin-V FITC/7-AAD staining based flow cytometric method (reference value: 0.535%)", "type": "functional"}, "[21]": {"tested_on": "EOL1", "assay": "Induction of apoptosis in human EOL-1 cells assessed as necrotic cells at 3 uM after 24 hrs by Annexin-V FITC/7-AAD staining based flow cytometric method (reference value: 0.032%)", "type": "functional"}, "[22]": {"tested_on": "EOL1", "assay": "Induction of apoptosis in human EOL-1 cells assessed as live cells at 6 uM after 24 hrs by Annexin-V FITC/7-AAD staining based flow cytometric method (reference value: 97.5%)", "type": "functional"}, "[23]": {"tested_on": "EOL1", "assay": "Induction of apoptosis in human EOL-1 cells assessed as early apoptotic cells at 6 uM after 24 hrs by Annexin-V FITC/7-AAD staining based flow cytometric method (reference value: 1.94%)", "type": "functional"}, "[24]": {"tested_on": "EOL1", "assay": "Induction of apoptosis in human EOL-1 cells assessed as late apoptotic cells at 6 uM after 24 hrs by Annexin-V FITC/7-AAD staining based flow cytometric method (reference value: 0.535%)", "type": "functional"}, "[25]": {"tested_on": "EOL1", "assay": "Induction of apoptosis in human EOL-1 cells assessed as necrotic cells at 6 uM after 24 hrs by Annexin-V FITC/7-AAD staining based flow cytometric method (reference value: 0.032%)", "type": "functional"}, "[26]": {"tested_on": "EOL1", "assay": "Induction of apoptosis in human EOL-1 cells assessed as live cells at 12 uM after 24 hrs by Annexin-V FITC/7-AAD staining based flow cytometric method (reference value: 97.5%)", "type": "functional"}, "[27]": {"tested_on": "EOL1", "assay": "Induction of apoptosis in human EOL-1 cells assessed as early apoptotic cells at 12 uM after 24 hrs by Annexin-V FITC/7-AAD staining based flow cytometric method (reference value: 1.94%)", "type": "functional"}, "[28]": {"tested_on": "EOL1", "assay": "Induction of apoptosis in human EOL-1 cells assessed as late apoptotic cells at 12 uM after 24 hrs by Annexin-V FITC/7-AAD staining based flow cytometric method (reference value: 0.535%)", "type": "functional"}, "[29]": {"tested_on": "EOL1", "assay": "Induction of apoptosis in human EOL-1 cells assessed as necrotic cells at 12 uM after 24 hrs by Annexin-V FITC/7-AAD staining based flow cytometric method (reference value: 0.032%)", "type": "functional"}, "[30]": {"tested_on": "MOLM-13", "assay": "Induction of apoptosis in human MOLM13 cells assessed as caspase-3 activation at 10 uM after 72 hrs by immunoblotting analysis", "type": "functional, cell-based", "outline": "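MOLM-13 cells treated 72 h with test compounds at 10 μM or PKC412 at 10 nM. Cells washed in ice-cold PBS, lysed at 10^8 cells/mL in NP-40 hypertonic buffer (pH 7.5) with protease/phosphatase inhibitors, then run on SDS-PAGE and PVDF. Blots probed 12 h with rabbit monoclonal cleaved caspase-3 (Asp175), β-actin as loading control. Representative of three independent experiments.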"}, "[31]": {"tested_on": "EOL1", "assay": "Induction of apoptosis in human EOL-1 cells assessed as caspase-3 activation at 10 uM after 72 hrs by immunoblotting analysis", "type": "functional, cell-based", "outline": "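EOL-1 cells (RPMI 1640, 10% FBS, 37 °C, 5% CO2) exposed 72 h; compounds at 10 μM, PKC412 at 10 nM. Harvested, PBS-washed, lysed in hypertonic NP-40 buffer with protease/phosphatase inhibitors; SDS-PAGE, PVDF transfer, rabbit monoclonal cleaved caspase-3 (Asp175) antibody 12 h, secondary 1 h, chemiluminescent detection; β-actin loading control. Representative blots of three independent experiments.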"}, "[32]": {"target": "Transcription factor p65 (Homo sapiens) (UniProt Q04206)", "sequence (Q04206 whole entry)": "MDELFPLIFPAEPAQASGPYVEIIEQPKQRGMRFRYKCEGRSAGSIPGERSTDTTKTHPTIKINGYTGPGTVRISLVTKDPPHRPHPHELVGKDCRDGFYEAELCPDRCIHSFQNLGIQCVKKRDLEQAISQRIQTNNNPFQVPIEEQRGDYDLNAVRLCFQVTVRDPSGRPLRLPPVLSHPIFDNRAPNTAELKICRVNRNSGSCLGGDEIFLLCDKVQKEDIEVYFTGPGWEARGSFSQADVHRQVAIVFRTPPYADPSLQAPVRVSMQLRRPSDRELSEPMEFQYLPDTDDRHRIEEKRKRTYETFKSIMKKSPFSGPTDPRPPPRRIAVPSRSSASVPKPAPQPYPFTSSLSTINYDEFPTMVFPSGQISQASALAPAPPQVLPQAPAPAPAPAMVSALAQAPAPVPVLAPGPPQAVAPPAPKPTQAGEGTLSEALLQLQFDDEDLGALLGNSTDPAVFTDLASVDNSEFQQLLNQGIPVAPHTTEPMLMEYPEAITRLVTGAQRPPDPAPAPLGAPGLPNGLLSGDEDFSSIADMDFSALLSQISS", "assay": "Inhibition of NFkappaB p65 in human MOLM13 cells at 10 uM after 72 hrs by immunoblotting method", "type": "cell-based", "outline": "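MOLM-13 or EOL-1 cells treated 72 h at 10 μM. Cells washed in ice-cold PBS and lysed in hypertonic NP-40 buffer (10 mM HEPES pH 7.5, 0.5 M NaCl) with protease/phosphatase inhibitors. Protein measured by BCA; SDS-PAGE onto PVDF. Probed 12 h with rabbit monoclonal NF-κB-p65 antibody, goat β-actin as loading control, then chemiluminescence. Blots representative of three independent experiments.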"}}, "note": "Active and inactive are the calls of the source. No cut-off for these calls is given here."}
{"smiles": "C=C1C(=O)O[C@@H]2C[C@@H](C)CCC(=O)[C@](C)(OC(C)=O)C[C@H](OC(=O)/C(C)=C\\C)[C@@H]12", "values": [{"measurement": "IC50", "setting": "[1]", "result": 10, "unit": "µM"}, {"measurement": "IC50", "setting": "[2]", "result": 8, "unit": "µM"}, {"measurement": "IC50", "setting": "[3]", "result": 3, "unit": "µM"}, {"measurement": "Activity", "setting": "[4]", "result": 4.9, "unit": "µM"}, {"measurement": "Activity", "setting": "[5]", "result": 2.5, "unit": "µM"}, {"measurement": "Activity", "setting": "[6]", "result": 94.7, "unit": "%"}, {"measurement": "Activity", "setting": "[7]", "result": 4.46, "unit": "%"}, {"measurement": "Activity", "setting": "[8]", "result": 0.817, "unit": "%"}, {"measurement": "Activity", "setting": "[9]", "result": 0.056, "unit": "%"}, {"measurement": "Activity", "setting": "[10]", "result": 93.6, "unit": "%"}, {"measurement": "Activity", "setting": "[11]", "result": 4.87, "unit": "%"}, {"measurement": "Activity", "setting": "[12]", "result": 1.19, "unit": "%"}, {"measurement": "Activity", "setting": "[13]", "result": 0.314, "unit": "%"}, {"measurement": "Activity", "setting": "[14]", "result": 36.6, "unit": "%"}, {"measurement": "Activity", "setting": "[15]", "result": 6.8, "unit": "%"}, {"measurement": "Activity", "setting": "[16]", "result": 39.7, "unit": "%"}, {"measurement": "Activity", "setting": "[17]", "result": 16.9, "unit": "%"}, {"measurement": "Activity", "setting": "[18]", "result": 97.9, "unit": "%"}, {"measurement": "Activity", "setting": "[19]", "result": 1.64, "unit": "%"}, {"measurement": "Activity", "setting": "[20]", "result": 0.417, "unit": "%"}, {"measurement": "Activity", "setting": "[21]", "result": 0.043, "unit": "%"}, {"measurement": "Activity", "setting": "[22]", "result": 97.7, "unit": "%"}, {"measurement": "Activity", "setting": "[23]", "result": 1.66, "unit": "%"}, {"measurement": "Activity", "setting": "[24]", "result": 0.545, "unit": "%"}, {"measurement": "Activity", "setting": "[25]", "result": 0.096, "unit": "%"}, {"measurement": "Activity", "setting": "[26]", "result": 93.4, "unit": "%"}, {"measurement": "Activity", "setting": "[27]", "result": 1.4, "unit": "%"}, {"measurement": "Activity", "setting": "[28]", "result": 4.7, "unit": "%"}, {"measurement": "Activity", "setting": "[29]", "result": 0.497, "unit": "%"}, {"measurement": "Activity", "setting": "[30]", "result": "Active"}, {"measurement": "Activity", "setting": "[31]", "result": "Active"}, {"measurement": "inhibition", "setting": "[32]", "result": "Active"}]}
